Compound activity (PubChem BioAssay)
Most compounds without a hit are left out; they make up all but 2.4% or so of the library.
SIAE inh: inhibitors of human sialic acid acetylesterase SIAE; Q9HAT2; SIAE FP-Rh probe binding, fluorescence polarization; inhibition, % at 9.66 µM; 0.69% of 370,000 active; AID 1053197;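 active = inhibition above a cutoff: mean of compounds within the control limits plus 3 SD of those, cut at about 17% in these data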;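 note: 0% = plate median of compound wells and 100% = probe without SIAE protein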
TDP2 absorb: TDP2 (human) inhibition, absorbance primary screen; recombinant TDP2, T5PNP hydrolysis, p-nitrophenol absorbance 415 nm; inhibition, % at 12.8 µM; 0.34% of 370,000 active; AID 720702;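 active = inhibition above the mean of all tested compounds plus 3 SD, set per campaign, cut at about 25% in these data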;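 note: 0% = DMSO with enzyme and 100% = buffer with substrate but no TDP2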
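Read-out basis: percent inhibition. System: recombinant human TDP2. Buffer or medium: Mg2+-containing Tris-HCl buffer, pH 7.5. Repeats: single replicate. Timing: reaction 2 h, 37 °C. Benchmarks: high control without enzyme, low control DMSO plus TDP2. Probe or stimulus: 5 mM T5PNP. Doses: 12.8 µM only. Measured by: epi absorbance of p-nitrophenol freed from T5PNP by hydrolysis.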
GSTO1 counter: blocks human GSTO1 in RBBP9 counter-screen. P78417. recombinant GSTO1, activity-based probe fluorescence polarization. inhibition, % at 5.96 µM. 1.1% of 300,000 active. AID 1974;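 active = inhibition above the campaign mean inhibition plus 3 SD, cut at about 35% in these data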;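 note: 0% = GSTO1-1 with DMSO and 100% = wells lacking GSTO1-1 enzyme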
Apaf-1 inh: human Apaf-1 inhibition; 0.71% of 330,000 active; inhibition, % at 20 µM; reconstituted apoptosome caspase-3 activity, DEVD-Rh110 fluorescence; active = inhibition of at least 40% at 20 µM;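 note: plate controls were DMSO wells for no effect and DEVD-CHO caspase inhibitor wells for full effect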
Target sequence (O14727 whole entry, looked up): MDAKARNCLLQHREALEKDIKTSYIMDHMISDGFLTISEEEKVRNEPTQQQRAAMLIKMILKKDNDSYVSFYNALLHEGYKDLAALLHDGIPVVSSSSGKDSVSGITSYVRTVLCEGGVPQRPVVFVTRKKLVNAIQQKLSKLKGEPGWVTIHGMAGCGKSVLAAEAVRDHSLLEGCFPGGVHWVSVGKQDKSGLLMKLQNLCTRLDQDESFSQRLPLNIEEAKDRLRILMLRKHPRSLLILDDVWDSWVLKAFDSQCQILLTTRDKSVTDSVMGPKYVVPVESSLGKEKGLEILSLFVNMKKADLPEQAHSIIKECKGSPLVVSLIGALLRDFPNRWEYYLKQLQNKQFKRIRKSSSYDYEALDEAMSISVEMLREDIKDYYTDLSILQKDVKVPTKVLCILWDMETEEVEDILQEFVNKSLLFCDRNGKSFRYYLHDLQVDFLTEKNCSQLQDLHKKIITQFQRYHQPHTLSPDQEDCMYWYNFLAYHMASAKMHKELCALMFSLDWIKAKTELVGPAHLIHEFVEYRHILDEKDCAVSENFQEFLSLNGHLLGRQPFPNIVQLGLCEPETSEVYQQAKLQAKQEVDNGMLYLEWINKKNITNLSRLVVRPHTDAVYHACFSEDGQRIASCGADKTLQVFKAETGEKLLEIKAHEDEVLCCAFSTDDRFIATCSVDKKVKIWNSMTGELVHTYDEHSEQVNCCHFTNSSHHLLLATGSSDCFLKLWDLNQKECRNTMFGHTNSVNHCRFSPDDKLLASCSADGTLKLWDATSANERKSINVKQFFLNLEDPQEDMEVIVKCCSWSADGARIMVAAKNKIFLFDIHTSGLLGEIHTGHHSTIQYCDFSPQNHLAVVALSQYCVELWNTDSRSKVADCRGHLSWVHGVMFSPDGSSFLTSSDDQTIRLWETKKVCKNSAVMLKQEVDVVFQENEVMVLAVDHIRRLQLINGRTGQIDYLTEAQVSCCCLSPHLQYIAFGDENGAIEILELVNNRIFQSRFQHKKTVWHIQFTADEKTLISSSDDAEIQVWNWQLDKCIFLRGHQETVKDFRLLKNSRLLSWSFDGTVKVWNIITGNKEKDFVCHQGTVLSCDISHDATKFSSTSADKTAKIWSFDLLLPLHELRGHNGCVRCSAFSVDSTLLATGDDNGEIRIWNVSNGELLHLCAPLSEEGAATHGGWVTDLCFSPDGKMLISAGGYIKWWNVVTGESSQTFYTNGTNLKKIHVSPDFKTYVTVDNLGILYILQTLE
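Assay system – apoptosome proteins · Medium – Hepes buffer, pH 7.5 · Also added – cytochrome c with DEVD-Rh110 · Timing – 30 min compound preincubation, 50 min activation, room temperature · Detection – Rh110 fluorescence, excitation 480 nm, emission 540 nm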
PAD4 FP inh: PAD4 (human) enzyme inhibition. recombinant PAD4, RCA probe fluorescence polarization. 0.41% of 330,000 active. inhibition, % at 6.36 µM. Q9UM07. AID 485272;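 active = percent inhibition above a cutoff equal to the mean of all tested compounds plus 3 SD, cut at about 15% in these data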;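 note: 0% = PAD4 with RCA probe and DMSO and 100% = probe without PAD4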
TCR-CD3 inh: human TCR-CD3 binding inhibition; inhibition, % at 9.4 µM; 0.37% of 360,000 active; TAMRA-labeled TCR probe fluorescence, biochemical; in the data active = inhibition above about 19%;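 note: recombinant mutant TCR 2C K166C tagged with TAMRA read by polarization; 0% = receptor in buffer alone and 100% = receptor with positive control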
PAD4 confirm: confirmation of human PAD4 inhibitors; shares compounds with PAD4 FP inh; recombinant PAD4, RCA probe fluorescence polarization; inhibition, % at 6.36 µM; 28% of 1,200 active; AID 488796;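 active = mean inhibition across replicates above the hit cutoff set by the earlier primary screen, cut at about 15% in these data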;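 note: inhibitors block active-site labeling by the probe so polarization falls; 0% = PAD4 with probe and DMSO and 100% = probe without PAD4 enzyme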
* marks the source's active call; other numbers are inactive results; · = no result shown.

SMILES	SIAE inh	TDP2 absorb	GSTO1 counter	Apaf-1 inh	PAD4 FP inh	TCR-CD3 inh	PAD4 confirm
Cc1cccc(CN2CCN(c3nc4nonc4nc3NC3CC3)CC2)c1	-9	8	2	-2	28*	2	6
CN(C)c1ccc(/C=N/NC(=O)Cn2nnc3ccccc32)cc1	-3	-3	1	-5	15*	-10	-1
O=C(O)c1ccc2c3c(cccc13)C(=O)N(c1ccccc1)C2=O	2	11	15	15	-1	10	·
N#CCC(=O)Nc1ccc(C(=O)OCc2ccccc2Oc2ccccc2)cc1	-49	-1	-38	6	-3	1	·
Cc1cc(O)ccc1C1(c2ccc(O)cc2C)OC(=O)c2ccccc21	-17	-5	-10	18	-3	-3	·
CC(=O)N1CCN(S(=O)(=O)c2cccc(C(=O)OCC(=O)N(CCC#N)c3ccc(F)cc3)c2)CC1	-7	-10	·	0	29*	5	3
CC(C(=O)O)C(=O)O	8	-2	0	-12	39*	4	1
CCCS(=O)(=O)N1CCN=C1SCc1ccc(F)cc1	8	13	4	-9	2	1	·
CCOc1ccc(-n2c(SCC(=O)Nc3ccccc3-c3ccccc3)nnc2-c2ccccc2)cc1	-2	-7	·	·	·	·	·
Cc1cc(N2CCC(C)CC2)nc(-n2nc(C)cc2C)n1	-13	-23	7	7	4	3	·
Fc1ccc(C2CC(c3ccco3)=Nc3ccccc3S2)cc1 (stereo not drawn)	4	9	2	5	15*	9	1
CCNc1c([N+](=O)[O-])c(=O)n(CC)c2ccccc12	0	0	0	-3	-2	-3	·
CC(=O)c1ccc2noc(-c3ccccc3)c2c1	4	4	6	-3	-6	2	·
O=C(O)c1ccccc1SSc1ccccc1C(=O)O	2	-10	19	13	45*	3	38*
Cc1ccc(SCc2cc(=O)n(C)[nH]2)cc1	8	15	53*	16	24*	-1	0
CCOC(=O)C1CCCN(S(=O)(=O)c2ccc3c4c2CC(=O)N4CC(C)S3)C1 (stereo not drawn)	-2	-8	8	38	0	4	·
CCOc1ccc(NC(=O)CC2Nc3ccccc3NC2=O)cc1 (stereo not drawn)	3	15	-5	-4	-1	5	·
COc1ccccc1C(CNC(=O)CNC(=O)c1ccc(Cl)c(Cl)c1)N1CCCC1 (stereo not drawn)	6	7	·	-29	1	-1	·
COc1ccc(/C=C/C(=O)OCC(=O)c2c(N)n(C)c(=O)n(C)c2=O)c(OC)c1	-5	-2	6	-9	19*	3	4
COc1ccc(-c2cc(C(=O)N3CCCCCC3)c3ccccc3n2)c(OC)c1	-2	9	6	20	16*	-3	49*
Cc1ccc(C=C2C(=O)c3ccccc3C2=O)o1	-18	10	24	11	-4	-14	·
COC/C=C/C1=CC2=CC(=O)C(C)(OC(=O)c3cnc4ccccc4n3)C(=O)C2=CN1CC(C)C (stereo not drawn)	·	·	32	41*	19*	·	-1
C(=N\n1cnnc1)/c1ccc2c(c1)OCCO2	8	13	-2	1	18*	1	2
Cc1[nH]c(=O)[nH]c(=O)c1/C=N/NC(=O)[C@H](C)NC(=O)OC(C)(C)C	-3	2	-9	0	-1	2	·
Cc1cc(C(=O)CSc2nc(N)cc(=O)[nH]2)c(C)n1CC1CCCO1 (stereo not drawn)	-2	-7	·	4	28*	-4	15*
SMILES	SIAE inh	TDP2 absorb	GSTO1 counter	Apaf-1 inh	PAD4 FP inh	TCR-CD3 inh	PAD4 confirm
Cc1ccc(C)c(OCCC(=O)N2CCN(S(=O)(=O)c3cc(F)ccc3F)CC2)c1	-4	5	·	22	-6	-6	·
NC(=O)c1oc2ccccc2c1NC(=O)C1CC(=O)N(c2ccccc2)C1 (stereo not drawn)	·	·	7	2	18*	·	27*
COc1ccc(S(=O)(=O)Nc2ccccc2C)cc1	1	1	-4	5	75*	2	3
O=[N+]([O-])c1ccc(C2CC(c3ccccc3)=Nc3ccccc3S2)cc1 (stereo not drawn)	5	-23	3	16	22*	6	3
CN(C)c1cccc(O)c1	4	2	·	0	22*	14	2
Cc1noc(NS(=O)(=O)c2ccc(NC(=O)CSc3nc4ccccc4s3)cc2)c1C	-1	17	1	2	19*	3	-5
CCOc1ccc(N(CC(=O)Nc2c(C)n(C)n(-c3ccccc3)c2=O)S(=O)(=O)c2ccc(C(C)(C)C)cc2)cc1	-3	-9	·	·	·	·	·
CC(=O)Nc1ccc(NC(=O)C/C(C)=N/NC(=O)C(=O)Nc2ccc(C)c(Cl)c2)cc1	13	-4	8	-16	-1	-2	·
CC(=O)N1CCN(c2ccc(NS(=O)(=O)c3ccc(C)cc3)cc2)CC1	-2	-4	6	5	24*	-1	2
O=c1c2cc(F)ccc2sn1-c1ccc(F)cc1	·	·	·	5	30*	·	25*
CCC(CO)Oc1cc(NCc2ccccc2C)c2ncn(C(C)C)c2c1 (stereo not drawn)	3	5	·	34	-4	-1	·
O=c1[nH]c(CN2CCN(c3ccccc3)CC2)nc2scc(-c3ccccc3)c12	-5	5	-4	28	-5	-2	·
Cc1ccc(C)c(-n2sc3ccc(F)cc3c2=O)c1	17	1	·	-2	38*	2	35*
CCC1(c2ccccc2)CN(C)C1=O (stereo not drawn)	-1	-8	·	·	·	-6	·
Cc1occc1-c1nnc(SCC(=O)N2CCOCC2)n1Cc1ccco1	0	2	-4	1	-5	1	·
COC(=O)[C@@H]1C[C@]2(OC(=O)c3ccccc3)C=CC(=O)C[C@@H]2N1C(=O)OCc1ccccc1	8	-1	6	21	19*	4	22*
c1ccc(Nc2ccccc2Nc2ccccn2)nc1	4	4	6	-3	30*	6	3
NC(=O)c1ccc(-n2nnnc2SCC(=O)Nc2ccccc2-c2ccccc2)cc1	4	5	7	-1	16*	1	5
Cn1c(=NC(=O)c2ccc(S(=O)(=O)N3CCCc4ccccc43)cc2)sc2cc(S(C)(=O)=O)ccc21	-14	5	-6	16	2	-3	·
